Experimental data published in ChEMBL document CHEMBL3763082, “Design and synthesis of novel hybrid sydnonimine and prodrug useful for glaucomatous optic neuropathy” (Bioorg Med Chem Lett, 2016).
One block for each compound: values may come before it. Active and inactive are the calls of the source. No cut-off for these calls is given here.

Columns and labels:
661W = test: Increase in number of mouse 661W cells at 10 to 50 uM after 24 hrs by MTT assay relative to vehicle control; format: functional, cell-based
Summary of the method: (§1)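 About 3000 NTM5 trabecular meshwork cells or transformed 661 W photoreceptor cells seeded per well, exposed to 10, 50 or 100 μM for 24 h; vehicle DMEM/DMSO (1 mL/10 μL). Viability by MTT-type kit (tetrazolium reduced to formazan), absorbance 490 nm; eight biological replicates.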

[1] = Upregulation of SOD in H2O2-induced mouse 661W cells at 50 to 100 uM by Cayman's superoxide dismutase assay; format: functional
Summary of the method: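 SOD activity in 661 W cells treated with test agent in combination with H2O2, vehicle DMEM plus DMSO; commercial kit detecting superoxide generated by xanthine oxidase/hypoxanthine with a tetrazolium salt, per manufacturer's instructions.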

[2] = Half life of compound in 0.5 M phosphate buffer at pH 7.4 at 25 degC by LC/MS analysis; format: physicochemical; details: for t1/2: buffer; for half-life: phosphate buffer
[3] = Half life of compound in 0.5 M phosphate buffer at pH 6.5 at 25 degC by LC/MS analysis; format: physicochemical; details: for t1/2: buffer; for half-life: phosphate buffer
[4] = Cytotoxicity against human NTM5 cells assessed as cell viability at 100 uM after 24 hrs by MTT assay; format: cell-based; summary of the method: as §1
[5] = Neuroprotective effect against H2O2-induced oxidative stress in mouse 661W cells assessed as cell viability at 50 to 100 uM by MTT assay relative to control; format: functional, cell-based
[6] = Cytotoxicity against mouse 661W cells assessed as cell viability at 100 uM after 24 hrs by MTT assay; format: cell-based; summary of the method: as §1
[7] = Induction of nitric oxide release in 50 mM phosphate buffer at pH 7.4 after 10 mins by Greiss assay; format: physicochemical; details: pH 7.4, 10 min
Rhesus monkey = test: Suppression of elevated intraocular pressure in lasered monkey eye at 150 ug at 6 hrs; format: functional, Macaca mulatta

Compound: CC1(C)CC(O)CC(C)(C)N1[O]
Activity (661W): inactive

Compound: [NH-]c1c[n+](N2CCOCC2)no1
Activity (661W): inactive
Activity [1]: inactive

Compound: CC(OC(=O)[N-]c1c[n+](C2CC(C)(C)N(O)C(C)(C)C2)no1)OC(=O)C(C)(C)C (stereo not given)
t1/2 [2]: 9.1 months
t1/2 [3]: 15.3 months

Compound: CC1(C)CC([n+]2cc([NH-])on2)CC(C)(C)N1O.Cl
Activity [4]: Non-toxic
half-life [2]: < 24 h
half-life [3]: < 24 h
Activity [5]: Active
Activity (661W): Active
Activity [6]: Non-toxic
Activity [1]: Active
Activity [7]: Active

Compound: O=[N+]([O-])OCC(CO[N+](=O)[O-])O[N+](=O)[O-] [NITROGLYCERIN]
Activity (Rhesus monkey): 13%

t1/2 [2]: 9 months
t1/2 [3]: 18 months
Compound: CC(OC(=O)[N-]c1c[n+](N2CCOCC2)no1)OC(=O)C(C)(C)C (stereo not given)

Compound: CC1(C)CC(O[N+](=O)[O-])CC(C)(C)N1O
Activity (Rhesus monkey): 20%

half-life [2]: < 24 h
half-life [3]: < 24 h
Activity [7]: Active
Compound: N=c1c[n+](N2CCOCC2)[n-]o1 [LINSIDOMINE]
